The nature of data set [1]: Cytotoxicity against mouse RAW264.7 cells assessed as cell survival at 25 uM. The data set is classed as cell-based. To be noted: read-out: Survival.
The subject of the next data set is RAW264.7. Briefly: Antiinflammatory activity against mouse RAW264.7 cells assessed as inhibition of LPS-induced NO production pretreated for 30 mins followed by LPS stimulation measured after 24 hrs by Griess reagent based assay. It counts as functional, cell-based. The gist of the method:
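Supernatant mixed 1:1 with Griess reagent for 10 min, absorbance read at 540 nm. DMSO final ≤0.1%. Aminoguanidine hydrochloride served as positive control. Run in triplicate; IC50 given as mean ± SD (n = 3).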
For orientation: Griess reagent forms a coloured azo dye with nitrite.

Consider 44 compounds from ChEMBL document CHEMBL4145623, “Abietane Diterpenoids from the Roots of Clerodendrum trichotomum and Their Nitric Oxide Inhibitory Activities” (J Nat Prod, 2018).

Structures can show the parent of a compound that is named as a salt.

Consider `CC1=C(C)C2=CC(=O)C3=C(C(=O)c4oc(C)cc4C3=O)[C@@]2(C)CC1`, for which the viability at 25 µM in data set [1] is < 15%. The IC50 is the point on the concentration scale where inhibition reaches its midpoint. With `C[C@H]1Cc2c(O)c3c(c(O)c2O1)[C@@]1(C)CCC(=O)C(C)(C)C1=C(O)C3=O` [TEUVINCENONE A], in the data set with RAW264.7, the IC50 was > 50 µM. On to `CC1=C(CO)CC[C@@]2(C)C1=CC(=O)c1c(O)c3c(c(O)c12)O[C@@H](C)C3`, for which the viability at 25 µM in data set [1] was < 15%. For `CC(C)c1cc2c(c(O)c1O)[C@@]1(C)CCCC(C)(C)[C@@H]1[C@@H](O)C2=O` [6-ALPHA-HYDROXYDEMETHYL-CRYPTOJAPONOL], in the data set on RAW264.7, the IC50 is 9.4 µM. On to `N=C(N)NN` [PIMAGEDINE HYDROCHLORIDE], for which, in the data set with RAW264.7, the IC50 worked out at 26.2 µM. As for `CC1=C(C=O)CC[C@@]2(C)C1=CC(=O)c1c(O)c3c(c(O)c12)O[C@@H](C)C3`, in data set [1], the viability at 25 µM is < 15%. Consider `CC1=C(C)C2=CC(=O)c3c(O)c4c(c(O)c3[C@@]2(C)CC1=O)O[C@@H](C)C4`, for which the IC50 in the data set with RAW264.7 was 31.4 µM. Take `CC1=C(C)[C@H](O)C[C@@]2(C)C1=CC(=O)c1c2c(O)c2oc(C)cc2c1O`: in data set [1], the viability at 25 µM is < 15%.

On to `C=C1C(C)=CC[C@]2(C)c3c(cc(CC(C)O)c(O[C@@H]4O[C@H](CO)[C@@H](O)[C@H](O)[C@H]4O)c3O)C(=O)C[C@@H]12` (some centres undefined), for which the IC50 in the data set on RAW264.7 is > 50 µM.

Take `C[C@H]1Cc2c(O)c3c(c(O)c2O1)[C@@]1(C)CCC(=O)C(C)(C)[C@@H]1CC3=O`: the IC50 with RAW264.7 was > 50 µM. As to `COC1=C2C(C)(C)C(=O)CC[C@]2(C)c2c(c(O)c3cc(C)oc3c2O)C1=O`, in the data set on RAW264.7, the IC50 came to 31.1 µM.

On to `COC1=C2C(C)(C)CCC[C@]2(C)c2c(c(O)c3cc(CO)oc3c2O)C1=O`, for which, in the data set with RAW264.7, the IC50 came out at 16.1 µM. Turning to `CC1=C(C)[C@H](O)C[C@@]2(C)C1=CC(=O)c1c(O)c3c(c(O)c12)O[C@@H](C)C3`, in data set [1], the viability at 25 µM was < 15%. Turning to `CC(C)c1cc2c(c(O)c1O)[C@@]1(C)CCCC(C)(C)[C@@H]1CC2=O` [DEMETHYLCRYPTOJAPONOL], the 50% inhibitory concentration (IC50) in the data set with RAW264.7 turned out to be 15.5 µM.

As to `CC1=C(C)[C@@H](O)C[C@@]2(C)C1=CC(=O)c1c(O)c3c(c(O)c12)O[C@@H](C)C3`, the IC50 in the data set on RAW264.7 came to 6.5 µM.

Regarding `CC1=C(C)C2=CC(=O)c3c(O)c4c(c(O)c3[C@@]2(C)CC1)O[C@@H](C)[C@@H]4O`, in the data set with RAW264.7, the half-inhibitory concentration (IC50) is > 50 µM. On to `CC1=C(C)[C@@H](O)C[C@@]2(C)C1=CC(=O)c1c2c(O)c2oc(C)cc2c1O`, for which, in the data set with RAW264.7, the IC50 was > 50 µM. As to `CC(CO)c1cc2c(c(O)c1O[C@@H]1O[C@H](CO)[C@@H](O)[C@H](O)[C@H]1O)[C@@]1(C)CC[C@H](O)C(C)(C)[C@@H]1CC2` (some centres undefined), in the data set on RAW264.7, the IC50 is > 50 µM. Still for that read-out and setting: for `C=C1C2=CC(=O)c3c(O)c4c(c(O)c3[C@@]2(C)CC[C@@]1(C)O)OC(C)C4` (some centres undefined) the value was > 50 µM; for `CC1(C)CCC[C@]2(C)c3c(O)c4c(c(O)c3C(=O)C[C@@H]12)C[C@H](CO)O4`, > 50 µM; for `COC1=C2C(C)(C)CCC[C@]2(C)c2c(O)c3c(c(O)c2C1=O)C[C@H](CO)O3`, 35.6 µM. Take `CC1=C(CO)C2=CC(=O)c3c(c(O)c4oc(C)cc4c3O)[C@@]2(C)CC1=O`: the IC50 in the data set on RAW264.7 was > 50 µM. The same measure, in the same setting: for `Cc1cc2c(O)c3c(c(O)c2o1)[C@@]1(C)CCC(=O)C(C)(C)[C@@H]1CC3=O` the value was 6 µM; for `C[C@@H](CO)c1cc2c(c(O)c1O)[C@@]1(C)CCCC(C)(C)[C@@H]1CC2=O`, > 50 µM. In the case of `C[C@@]12C[C@@H]1CC[C@]1(C)c3c(O)c4c(c(O)c3C(=O)C[C@@H]21)C[C@H](CO)O4`, the IC50 with RAW264.7 was > 50 µM. The same measure, in the same setting: for `CC(C)c1cc2c(c(O)c1O[C@@H]1O[C@H](CO)[C@@H](O)[C@H](O)[C@H]1O)[C@@]1(C)CC[C@H](O[C@@H]3O[C@H](CO)[C@@H](O)[C@H](O)[C@H]3O)C(C)(C)[C@@H]1CC2` the value was > 50 µM; for `CC1=C(C)C2=CC(=O)c3c(c(O)c4oc(C)cc4c3O)[C@@]2(C)CC1=O`, > 50 µM; for `C[C@H]1Cc2c(O)c3c(c(O)c2O1)[C@@]1(C)CCC2=C(COC2=O)C1=CC3=O`, 28.9 µM. As for `CC1=C(C)C2=CC(=O)c3c(O)c4c(c(O)c3[C@@]2(C)CC1=O)O[C@@H](C)[C@@H]4O`, the IC50 in the data set with RAW264.7 came to 38.6 µM. Same read-out and setting: then `Cc1cc2c(O)c3c(c(O)c2o1)[C@@]1(C)CCC(=O)C(C)(C)C1=C(O)C3=O`, with > 50 µM; and `CC1=C(C)C2=CC(=O)[C@@]34O[C@@]3(C(=O)c3oc(C)cc3C4=O)[C@@]2(C)CC1`, with 10.6 µM. Take `CC1=C(C)C2=CC(=O)c3c(O)c4c(c(O)c3[C@@]2(C)CC1)O[C@@H](C)C4`: the viability at 25 µM in data set [1] was < 15%. On the same count and under the same terms, then `C[C@H]1Cc2c(O)c3c(c(O)c2O1)[C@@]1(C)CC[C@H](O)C(C)(C)[C@@H]1CC3=O`, with < 15%.

Consider `CC1=C(C)C2=CC(=O)C3=C(C(=O)[C@]4(Oc5c([C@H](C)CO)cc6c(c5O4)[C@]4(C)CCCC(C)(C)[C@H]4CC6=O)[C@@]4(O)C[C@H](C)O[C@]34O)[C@]2(C)CC1`, for which the IC50 in the data set on RAW264.7 is 5.6 µM. In the case of `COC1=C2C(C)(C)CCC[C@]2(C)c2c(O)c3c(c(O)c2C1=O)C[C@H](C)O3`, the IC50 with RAW264.7 was > 50 µM. Same read-out and setting: for `CC(O)Cc1cc2c(c(O)c1O)[C@@]1(C)CCCC(C)(C)[C@@H]1CC2=O` (some centres undefined) the value was > 50 µM. As for `CC1=C(C)C2=CC(=O)c3c(c(O)c4oc(C)cc4c3O)[C@@]2(C)CC1`, the viability at 25 µM in data set [1] is < 15%. With `C[C@H]1Cc2c(O)c3c(c(O)c2O1)[C@@]1(C)CC[C@]2(C)O[C@]2(C)C1=CC3=O`, the IC50 with RAW264.7 is > 50 µM. With `CC1=C(CO)C(=O)C[C@@]2(C)C1=CC(=O)c1c(O)c3c(c(O)c12)O[C@@H](C)C3`, in data set [1], the viability at 25 µM was < 15%.

Take `CC1(C)CCC[C@@]2(C)C1=CC(=O)c1c(O)c3c(c(O)c12)O[C@@H](CO)C3`: the viability at 25 µM in data set [1] is < 15%.

Turning to `COC1=C2C(C)(C)C(=O)CC[C@]2(C)c2c(O)c3c(c(O)c2C1=O)C[C@H](C)O3`, in the data set on RAW264.7, the IC50 was > 50 µM. Still for that read-out and setting: then `COC(=O)C1=C(C)C2=CC(=O)c3c(O)c4c(c(O)c3[C@@]2(C)CC1)O[C@@H](C)C4`, with > 50 µM; and `CC(C)c1cc2c(c(O)c1O[C@@H]1O[C@H](CO)[C@@H](O)[C@H](O)[C@H]1O)[C@@]1(C)CCC[C@](C)(C(=O)O[C@@H]3O[C@H](CO)[C@@H](O)[C@H](O)[C@H]3O)[C@@H]1CC2`, with > 50 µM; and `CC1(C)CCC[C@@]2(C)C1=C(O)C(=O)c1c(O)c3c(c(O)c12)O[C@@H](CO)C3` [VILLOSIN C], with 15.5 µM.
